In the M2OR odorant receptor database:

target: T1, OR10J5 (Homo sapiens) (UniProt Q8NHC4); conditions: stereoisomer not certain
T1 sequence (whole entry): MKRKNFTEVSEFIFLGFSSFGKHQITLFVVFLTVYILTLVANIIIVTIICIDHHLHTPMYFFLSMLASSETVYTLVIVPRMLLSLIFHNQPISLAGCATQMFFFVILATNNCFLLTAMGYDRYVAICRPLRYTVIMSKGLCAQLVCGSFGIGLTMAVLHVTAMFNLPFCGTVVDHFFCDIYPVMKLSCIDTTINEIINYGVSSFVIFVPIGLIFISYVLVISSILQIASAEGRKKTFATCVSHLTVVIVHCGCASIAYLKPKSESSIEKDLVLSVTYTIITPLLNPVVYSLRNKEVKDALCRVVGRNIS
Procedure, shortened: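 Assay methods differ from source to source, frequently being transient luciferase assays in mammalian cell lines. For each receptor–molecule pair, the label responsive (active) applies when the original authors judged the measured signal statistically different from baseline, and non-responsive (inactive) applies otherwise.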

Odorant receptor agonist call, inactive:
CC(C)=CCCC(C)CCO (stereo not given)
O=c1ccc2ccccc2o1
CC(=O)OCC=C(C)C
c1ccccc1
CCCCCCCCC(=O)O
CC(=O)Oc1ccccc1
CC(=O)OCc1ccccc1
CCCCCCCCCO
CCCCC(=O)O
CCCCCCCCCCO
O=C(c1ccccc1)c1ccccc1
CCCCCCCCS
C=CCOC(=O)CCCCCC
CCCCCCCCCC(=O)[O-].[H+]
COc1cc(C(=O)O)ccc1O
CCCCC(=O)CC
CCC(C(=O)O)c1ccccc1 (stereo not given)
CC(C)=CCCC(C)=CCO
CCCCCCC(=O)[O-].[H+]
CCOC(=O)C(C)C
CCCCCO
CCC(=O)O
CCCCCCOC(C)=O
O=C1Cc2ccccc2O1
CCCCCCCO
CCCCOC(=O)C(C)OC(=O)CCC (stereo not given)
CCCCCOC(=O)CCCCC
CCCCCCCCCS
CCCC(=O)C(C)=O
CCCCOC=O
